Compound activity from PubChem BioAssay.
CHOP inhibitor – inhibitors of CHOP promoter induction, primary screen, cell-based, unfolded protein response, luciferase reporter; 220,000 tested, 3.8% active; inhibition, % at 10 µM; CHO-K1 CHOP-promoter luciferase, tunicamycin-induced, 15-18 h;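 active means compounds that reduced the stress-induced luciferase reporter signal by more than about 70% of percent inhibition, limit read from the data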
XBP1 UPR activ – activators of adaptive XBP1 UPR arm, primary screen, cell-based, CHO-XBP1 luciferase reporter, luminescence, uHTS | IRE1-XBP1 UPR activation; percent of tunicamycin response, DMSO as zero | activation, % at 20 µM | 330,000 tested, 0.33% active | AID 463104, 2010;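 active means versus positive control, 20 µM dose yields 30% or more activation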
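Material: IRE1-XBP1 luciferase reporter CHO line / Quantity: one thousand reporter cells per well / Buffer or medium: F12 with 10% serum / Compound: 20 µM single concentration, DMSO 1% / Times: 6 h treatment, 37 °C / Detection: Steady-Glo luciferase glow luminescence, 10 min after reagent addition / Benchmarks: tunicamycin high, DMSO low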
L major viab – Leishmania major promastigote growth inhibition, primary screen. 200,000 tested, 9% active. AID 1063, 2008. inhibition, % at 10 µM. Leishmania major promastigotes, resazurin fluorescence viability; in the data active means inhibition above about 50%;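 further: promastigotes grown with compound for 44 hours at 28 °C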
Dynein transport – inhibitors of GR-EGFP nuclear translocation, primary screen, dynein cargo transport inhibitor project, imaging, high-content, 3617.4 mouse cells; z-score, hits read low; AID 1381, 2008; test concentration mostly 20 µM; stimulated with dexamethasone, 1 µM; active compounds read low; 220,000 tested, 0.47% active;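 active means plate z-score of nuclear minus cytoplasmic receptor signal below a set negative limit, without overly bright fluorescence or cell loss, cut at about -3.5 in these data, passing the limit was not always enough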;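 further: z-score of nuclear minus cytoplasmic ring GR-EGFP intensity difference per well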
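Buffer or medium – tet-free medium with charcoal-stripped serum · Signal – automated 10x imaging of fixed Hoechst-stained cells · Also added – dexamethasone agonist, 1.0 µM final, for 30 min · Incubation – induction 48 h, compound 1 h, agonist 30 min · Read-out – GR-EGFP nuclear translocation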
T cruzi inh – inhibitors of intracellular T. cruzi growth, primary screen, luminescence, NIH3T3 host cells; T. cruzi beta-gal in NIH3T3, 90 h; 300,000 tested, 1.4% active; inhibition, % (concentration not given with the values);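 active means mean inhibition across valid replicates above about 55%, limit read from the data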;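 further: signal also drops with host cell toxicity which is not excluded here; higher percent means less beta-gal luminescence so fewer parasites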
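Read-out: Parasite load inhibition, % | Test system: Mouse NIH/3T3 fibroblasts infected with β-gal-expressing T. cruzi Tulahuen C4 | Amount: 5,000 cells/well | Medium: DMEM, 2% fetal bovine serum | Signal: GalScreen β-gal luminescence, detergent lysis, 60 min | Timing: 3 h attach, ≥90 h co-culture | Also added: Tulahuen C4 trypomastigotes, 5000/well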
UPR CHOP act – activators of apoptotic CHOP UPR arm, primary screen, cell-based, CHO-CHOP luciferase reporter, luminescence, uHTS | UPR activation; percent of tunicamycin response over DMSO baseline | activation, % at 10 µM | 330,000 tested, 0.34% active | AID 449763, 2010;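 active means at 10 µM dose, activation of 40% or more, normalized to positive control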
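System: CHO-CHOP luciferase reporter cell line; amount: 500 cells/well; buffer or medium: F12 medium containing 10% fetal bovine serum; incubation: 6 h compound exposure at 37 °C after overnight seeding; measured by: luciferase luminescence after 10 min with Steady-Glo reagent; evaluation: % reporter activation, DMSO baseline versus tunicamycin full activation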
Hits are given with their value; . = inactive; / = no result shown. Many of the other results were omitted from the sample, so hits are more common in it than they were.

SMILES	CHOP inhibitor	XBP1 UPR activ	L major viab	Dynein transport	T cruzi inh	UPR CHOP act
COC(=O)C1=C(O)/C(=C\c2ccc(CNC(=O)C(=O)Nc3ccc(C)c(C)c3)o2)N=C1C	73	.	.	.	.	.
O=C(NCc1cccnc1)Nc1ccc2c(c1)OCO2	.	.	.	.	.	.
COc1ccc(CN2CCN(Cc3ccc4cc(F)ccc4n3)CC2CCO)c(C)c1C (configuration not stated)	/	.	/	/	.	.
CCCn1nc(C(=O)Nc2cccc(S(=O)(=O)N(C)c3ccccc3)c2)c2ccccc2c1=O	/	.	/	/	/	.
C[C@H](NC(=O)[C@@H]1Cc2ccccc2CN1C(=O)OC(C)(C)C)C(=O)NCc1ccco1	/	.	/	/	.	.
c1ccc(-c2nc(NCc3cccs3)c3ccccc3n2)cc1	/	.	/	/	.	.
CN1CCN(CCCC(=O)c2ccc(F)cc2)CC1	.	.	.	.	.	.
COc1ccc(NC(=O)CN(C)C(=O)Cc2ccc3c(c2)CCC3)cc1	/	.	/	/	.	.
Cc1ccccc1C(=O)N1CCC(C(=O)NN2C(=O)NC3(CCCCC3)C2=O)CC1	/	.	/	/	/	.
COc1ccc(OC)c(NC(=O)c2nc(S(=O)(=O)Cc3ccccc3)ncc2Cl)c1	/	.	/	/	.	.
CN(CCCNC(=O)c1ccccc1F)CCCNC(=O)c1ccccc1F	/	.	/	/	.	.
CC(C)C[C@H](NC(=O)C1CC(=O)N(c2ccc3c(c2)OCO3)C1)C(=O)NC1CCCCC1 (some centres not stated)	/	.	/	/	.	.
CCOc1ccc(NC(=O)CSc2nc(=O)n(CCCN3CCOCC3)c3c2CCC3)cc1	/	.	/	/	.	.
CCC(C)(C)n1nnnc1C(c1cccc(C#N)c1)N1CCN(c2cccc(C)c2C)CC1 (configuration not stated)	.	.	76	.	.	.
C[C@]12c3[nH]c4cc(-c5ccco5)ccc4c3CCN1C(=O)[C@@H](CC(=O)NCc1ccco1)C[C@@H]2C(=O)N1CCCCC1	/	.	/	/	/	.
Cc1ccccc1NC(=O)N(CCc1nc2ccccc2[nH]1)Cc1ccccc1	.	.	58	.	.	.
CCN(CCNCC(O)COCc1ccc(Cl)cc1)c1cccc(C)c1 (configuration not stated)	83	.	.	.	.	.
Cc1nc(SCC(=O)NCCc2ccccc2)c2oc3ccccc3c2n1	.	.	.	.	.	.
Cc1ccc(CNC(=O)C2CCN(S(=O)(=O)c3c(C)noc3/C=C/c3ccco3)CC2)cc1	.	.	93	.	.	.
CC(C(=O)Nc1ccccc1)N(C)CCOc1ccc(Br)cc1 (configuration not stated)	84	.	.	.	.	.
CCCCCc1ccc(OCCCC[n+]2ccccc2)c(CCCCC)c1	.	.	101	.	.	.
CCCN1C(=O)/C(=C\c2nc3ccccc3c(=O)[nH]2)c2ccccc21	.	/	100	.	/	/
Cc1ccc2cc(C(c3nnnn3C3CCCC3)N(Cc3ccccc3)Cc3ccco3)c(=O)[nH]c2c1 (configuration not stated)	.	.	79.7	.	.	.
CCCC[n+]1ccn(-c2nc3ccccc3nc2[N-]S(=O)(=O)c2ccc(C)cc2)c1	.	.	99	.	.	.
COc1cc(CN2CCCC(C(=O)c3ccc4c5c(cccc35)CC4)C2)cc(OC)c1O (configuration not stated)	.	.	99	.	.	.
SMILES	CHOP inhibitor	XBP1 UPR activ	L major viab	Dynein transport	T cruzi inh	UPR CHOP act
C=CCNC(=S)Nc1sc2c(c1C(=O)OCC)CCN(C(=O)OCC)C2	.	.	.	.	.	.
CCCOc1ccc(S(=O)(=O)n2cc(F)c(=O)[nH]c2=O)cc1	/	.	/	/	.	.
COc1ccc(OCCn2cc(/C=C(\C#N)C(=O)NCc3ccco3)c3ccccc32)cc1	.	.	.	.	.	.
C(=N\N1CCOCC1)/c1nc(-c2ccccc2)n2ccccc12	.	.	.	.	.	.
Fc1ccc(-c2ccc(/C=N\n3cnnc3)o2)cc1Cl	.	.	95	.	.	.
COc1cc(/C=c2\sc3nc(-c4ccncc4)nn3c2=O)ccc1OC(C)=O	107	/	.	.	/	/
COc1ccccc1N1CCN(Cc2cc(Br)c(O)c3ncccc23)CC1	/	.	100.4	.	59.2	.
NS(=O)(=O)c1cc(C(=O)OCC(=O)N2CCc3ccccc3C2)ccc1Cl	/	.	/	/	/	.
O=C(NC1CCN(CC(=O)N(c2ccccc2)c2ccccc2)CC1)c1ccc([N+](=O)[O-])cc1	.	.	.	.	.	.
Cc1ccc(C2(C)NC(=O)N(CC(=O)N3CCN(C(=O)c4cccs4)CC3)C2=O)cc1 (configuration not stated)	/	.	/	/	/	.
CC(C)C(NC(=O)c1ccccc1)C(=O)N1CCN(C/C=C/c2ccccc2)CC1 (configuration not stated)	/	.	/	/	/	.
O=C(CN1CCN(C(=O)C2CCN(C(=O)/C=C/c3ccccc3)CC2)CC1)Nc1ccccc1Cl	/	.	/	/	/	.
COc1ccc(C(=O)CC(=O)C(=O)NCCc2cccc(C)c2)cc1	.	.	64	.	.	.
Cn1ccc(NC(=O)c2ccc([N+](=O)[O-])cc2)n1	/	.	/	/	/	.
CCc1cccc(CC)c1-n1c(SCn2nnc3ccccc3c2=O)nnc1-c1cccnc1	.	.	67	.	.	.
O=C1CCC(=O)N1CCC(c1ccc(F)cc1)c1ccco1 (configuration not stated)	.	.	.	.	.	.
O=C(CNC(=O)c1ccc(F)cc1)N/N=C/c1cccnc1	/	.	/	/	.	.
CCOC(=O)c1c(-n2c(C)cc(C=O)c2C)sc2c1CCCC2	.	.	96	.	.	.
Oc1c(Br)cc(Br)cc1C=NCc1ccccc1	.	.	.	.	.	.
COc1ccc(-c2nnc(Nc3ccc(OC)c(C(=O)N4CCCCC4)c3)c3ccccc23)cc1	.	.	53	.	.	.
CC(C)Cn1c(SCC(=O)NC(=O)Nc2ccc3c(c2)OCCO3)nc2ccccc2c1=O	70.5	.	.	.	.	.
COc1ccc(CCNc2nc(=S)[nH]c3cc(OC)c(OC)cc23)cc1OC	.	.	.	.	.	.
CCOC(=O)Cn1nnnc1C(CC)N(Cc1ccccc1)Cc1cc2cc(C)ccc2[nH]c1=O (configuration not stated)	.	.	97	.	.	.
Cc1ccc(NC(=O)c2ccc3c(c2)C(=O)N(c2ccccc2C)C3=O)nc1	/	.	/	/	/	.
CC(c1ccccc1)N(CCC(c1ccccc1)C1CCOC(C)(C)C1)C(=O)c1ccco1 (configuration not stated)	80	.	.	.	.	.
C=CCn1c(=O)c2ccccc2n2c(SCC(=O)Nc3sc(C)c(CC)c3C(=O)OCC)nnc12	.	.	71	.	.	.
